Our source for the IC50 values is ChEMBL document CHEMBL2029219, “Synthesis, biological evaluation, and molecular modeling of natural and unnatural flavonoidal alkaloids, inhibitors of kinases” (J Med Chem, 2012).

For experiment [1], the target named is Cyclin-dependent kinase 5/CDK5 activator 1 (Homo sapiens, UniProt Q00535). Kind of experiment: Inhibition of human recombinant CDK5/p25 using [gamma 33P]ATP after 30 mins by scintillation counting. Type of experiment: protein-complex assay. In outline:
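Native starfish M-phase oocyte CDK1/cyclin B, or recombinant human CDK5/p25, in buffer A pH 7.5 with heparin and BSA. Stopped on P81 paper, washed in 1% phosphoric acid, counted by scintillation. Blank subtracted; % of maximal activity; DMSO dilution controls.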

For experiment [2], the target named is Glycogen synthase kinase-3 (Sus scrofa, UniProt B2LUN4+I6LNT8). Kind of experiment: Inhibition of porcine brain GSK3alpha/beta using GS1 as substrate. In outline:
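Native GSK-3α/β purified from porcine brain, assayed as for CDK1. Buffer A pH 7.5 with heparin and BSA, 30 °C, 15 μM [γ-33P]ATP, phosphorylated GS-1 peptide as substrate. Read by P81 paper capture and scintillation counting. Activity as % of uninhibited control after blank subtraction.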

Experiment [3] deals with Dual specificity protein kinase CLK1 (Mus musculus, UniProt P22518). The experiment can be described thus: Inhibition of GST-tagged mouse recombinant CLK1 expressed in Escherichia coli using GRSRSRSRSRSR as substrate.
Experiment [4] has as its target Dual specificity tyrosine-phosphorylation-regulated kinase 1A (Rattus norvegicus, UniProt Q63470). The experiment can be described thus: Inhibition of GST-tagged rat recombinant DYRK1A expressed in Escherichia coli using KKISGRLSPIMTEQ as substrate.
Experiment [5] is described as follows: Inhibition of starfish oocyte CDK1/cyclin B using [gamma 33P]ATP after 30 mins by scintillation counting. Set-up: species or system Asteroidea. In outline: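 Native starfish M-phase oocyte CDK1/cyclin B, or recombinant human CDK5/p25, in buffer A pH 7.5 with heparin and BSA. Substrate histone H1 25 μg with 15 μM [γ-33P]ATP, 30 min at 30 °C. Stopped on P81 paper, washed in 1% phosphoric acid, counted by scintillation. Blank subtracted; % of maximal activity; DMSO dilution controls.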

pIC50: −log10 of the molar value.

For orientation: pIC50 means −log10 of the IC50, conventionally taken in molar units. What is called IC50 is the concentration that inhibits the measured activity by half. Higher therefore signals a need for much substance.

Chain of Cyclin-dependent kinase 5/CDK5 activator 1 (Q00535 whole entry): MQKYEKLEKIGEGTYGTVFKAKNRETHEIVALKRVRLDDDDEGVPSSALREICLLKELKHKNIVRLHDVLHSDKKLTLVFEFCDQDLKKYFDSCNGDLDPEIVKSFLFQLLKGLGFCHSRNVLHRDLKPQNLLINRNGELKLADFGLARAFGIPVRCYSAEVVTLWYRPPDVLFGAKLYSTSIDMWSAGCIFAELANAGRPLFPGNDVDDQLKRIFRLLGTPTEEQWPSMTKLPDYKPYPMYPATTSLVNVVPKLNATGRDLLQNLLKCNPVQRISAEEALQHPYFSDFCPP
Chain of Cyclin-dependent kinase 5/CDK5 activator 1 (Q15078 whole entry, further chain): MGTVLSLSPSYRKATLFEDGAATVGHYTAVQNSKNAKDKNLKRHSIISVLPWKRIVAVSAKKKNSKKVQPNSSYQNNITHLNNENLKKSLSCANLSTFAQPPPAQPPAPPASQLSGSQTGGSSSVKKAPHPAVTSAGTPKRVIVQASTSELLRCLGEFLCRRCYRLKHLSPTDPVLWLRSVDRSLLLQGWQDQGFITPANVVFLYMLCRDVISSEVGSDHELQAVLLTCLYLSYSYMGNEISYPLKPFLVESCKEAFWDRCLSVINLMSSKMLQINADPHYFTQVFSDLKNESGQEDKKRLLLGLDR
Chain of Dual specificity protein kinase CLK1 (P22518 whole entry): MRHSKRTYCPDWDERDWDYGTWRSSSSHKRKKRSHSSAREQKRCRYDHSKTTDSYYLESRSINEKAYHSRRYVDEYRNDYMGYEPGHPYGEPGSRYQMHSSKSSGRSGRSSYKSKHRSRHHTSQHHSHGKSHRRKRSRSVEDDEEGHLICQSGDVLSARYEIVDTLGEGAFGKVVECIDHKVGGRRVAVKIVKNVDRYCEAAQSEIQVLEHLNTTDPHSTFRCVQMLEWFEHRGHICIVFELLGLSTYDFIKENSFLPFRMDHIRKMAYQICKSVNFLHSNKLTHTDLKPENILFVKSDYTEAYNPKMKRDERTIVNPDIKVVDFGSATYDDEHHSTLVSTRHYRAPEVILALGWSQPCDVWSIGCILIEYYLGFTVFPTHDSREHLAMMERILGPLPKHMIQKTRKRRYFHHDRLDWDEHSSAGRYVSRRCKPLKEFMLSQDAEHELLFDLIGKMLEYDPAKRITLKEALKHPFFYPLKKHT

For the compound `CCCCCC(NC)c1c(O)cc(O)c2c(=O)cc(-c3ccccc3)oc12` (racemic), the pIC50 is 6.28 in experiment [1], < 5.00 in experiment [3], < 5.00 in experiment [4] and 5.96 in experiment [5]. In experiment [2], this compound showed an IC50 of 5200 nM.

On to `CN1CCCCC1c1c(O)cc(O)c2c(=O)cc(-c3ccccc3)oc12` (racemic), for which the negative-log IC50 (pIC50) was 5.77 in experiment [1], 5.07 in experiment [3], < 5.00 in experiment [4] and 7.05 in experiment [5]. In experiment [2], the 50% inhibitory concentration (IC50) came out at 5100 nM.

Take `CN1CCCC[C@@H]1c1c(O)cc(O)c2c(=O)cc(-c3ccccc3)oc12`: the pIC50 in experiment [1] was 6.02; in experiment [3], < 5.00; in experiment [4] it was < 5.00; in experiment [5] it was 5.96. The IC50 result in experiment [2] was “>= 10 uM”.

`COc1cc(O)c(C2CCCCN2C)c2oc(-c3ccccc3)cc(=O)c12` (stereo unspecified) [BUCHENAVIANINE]: the negative logarithm of the IC50 (pIC50) in experiment [1], in experiment [3], in experiment [4] and in experiment [5] was < 5.00 throughout. In experiment [2], the IC50 is > 10000 nM.

On to `CN1CCC[C@@H]1c1c(O)cc(O)c2c(=O)cc(-c3ccccc3)oc12`, for which the pIC50 in experiment [1] is 6.24; in experiment [3] it was 5.13; in experiment [4], < 5.00; in experiment [5] it was 6.41. Also, in experiment [2], the half-maximal inhibitory concentration (IC50) worked out at 2600 nM.

Regarding `CN1CCCC[C@H]1c1c(O)cc(O)c2c(=O)cc(-c3ccccc3)oc12`, the negative logarithm of the IC50 (pIC50) is 7.30 in experiment [1], 5.68 in experiment [3], < 5.00 in experiment [4] and 7.52 in experiment [5]. In experiment [2], this compound registered an IC50 of 1600 nM.

`CN1CC[C@H](c2c(O)cc(O)c3c(=O)cc(-c4ccccc4Cl)oc23)[C@H](O)C1` (single isomer, unassigned) [ALVOCIDIB] showed an IC50 in experiment [2] of 360 nM. In experiment [5], this compound had a pIC50 of 7.05.

Consider `CCCCC[C@@H](NC)c1c(O)cc(O)c2c(=O)cc(-c3ccccc3)oc12`, for which the negative logarithm of the IC50 (pIC50) in experiment [1] was 6.57; in experiment [3] it was < 5.00; in experiment [4], < 5.00; in experiment [5] it was 6.28. The IC50 in experiment [2] was 4100 nM.

On to `O=c1cc(-c2ccccc2)oc2c(C3CCCCN3)c(O)cc(O)c12` (racemic), for which the pIC50 in experiment [1] was 5.26; in experiment [3], < 5.00; in experiment [4], < 5.00; in experiment [5] it was 5.30. Further, the IC50 in experiment [2] is > 10000 nM.

For `CCCCC[C@H](NC)c1c(O)cc(O)c2c(=O)cc(-c3ccccc3)oc12`, the negative-log IC50 (pIC50) is 5.68 in experiment [1], < 5.00 in experiment [3], < 5.00 in experiment [4] and 5.27 in experiment [5]. For the same compound, in experiment [2], the IC50 is > 10000 nM.

For `CN1CCC[C@H]1c1c(O)cc(O)c2c(=O)cc(-c3ccccc3)oc12`, the pIC50 in experiment [1] was 7.40; in experiment [3], 6.17; in experiment [4], < 5.00. The IC50 in experiment [2] is 720 nM.

As to `O=c1cc(-c2ccccc2)oc2c(C3CCCN3)c(O)cc(O)c12` (racemic), the pIC50 in experiment [1] is 5.96; in experiment [3] it was < 5.00; in experiment [4], < 5.00; in experiment [5], 5.80. In addition, the half-inhibitory concentration (IC50) in experiment [2] was > 10000 nM.

Regarding `CN1CCCC1c1c(O)cc(O)c2c(=O)cc(-c3ccccc3)oc12` (racemic), the negative-log IC50 (pIC50) was 7.05 in experiment [1], 5.80 in experiment [3], < 5.00 in experiment [4] and 7.30 in experiment [5]. Moreover, the IC50 in experiment [2] stood at 1300 nM.

For `COc1cc(O)c(C2CCCCN2)c2oc(-c3ccccc3)cc(=O)c12` (stereo unspecified), the pIC50 in experiment [1], in experiment [3], in experiment [4] and in experiment [5] was < 5.00 each time. The IC50 in experiment [2] is > 10000 nM.
